# Where a SMILES comes first, the peptide text is derived from it.
# Experiments:
# KB [1] = experiment: Cytotoxicity against human KB cells; format: functional, cell-based
# [2] = Cytotoxicity against mouse EAC cells; format: functional; conditions: Ehrlich
# MDA-MB-231 = experiment: Cytotoxicity against human MDA-MB-231 cells after 72 hrs by MTS assay; format: functional, cell-based; conditions: MDA-MB-231, 72 h
# In short: (§1)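 Cells plated at 4 × 10³ cells/well, left overnight, then exposed to increasing concentrations (0.064–40 μM) diluted from DMSO solution into culture medium. After 72 h, MTS/PMS reagent added; absorbance read at 490 nm. Viability = (OD_treat − OD_blank)/(OD_control − OD_blank) × 100%, mean of triplicate wells; DMSO + medium untreated cells as control.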
# Jurkat = experiment: Cytotoxicity against human Jurkat T cells after 72 hrs by MTS assay; format: functional, cell-based; in short: as §1
# [3] = Cytotoxicity against mouse DLA cells; format: functional
# MOLT-4 = experiment: Cytotoxicity against human MOLT4 cells after 72 hrs by MTS assay; format: functional, cell-based; conditions: MOLT-4, 72 h; in short: as §1
# Candida albicans = experiment: Antimicrobial activity against Candida albicans; format: functional
# Escherichia coli = experiment: Antimicrobial activity against Escherichia coli; format: functional
# KB [4] = experiment: Cytotoxicity against human KB cells after 72 hrs by MTS assay; format: functional, cell-based; in short: as §1
# Pseudomonas aeruginosa = experiment: Antimicrobial activity against Pseudomonas aeruginosa; format: functional
SMILES,IC50 (MDA-MB-231) [µM],IC50 (KB [4]) [µM],other results
"CC(C)C[C@@H]1NC(=O)CNC(=O)[C@H](Cc2ccccc2)NC(=O)[C@H](Cc2ccc(O)cc2)NC(=O)[C@@H]2CCCN2C(=O)CNC1=O [Cherimolacyclopeptide E] (HELM PEPTIDE1{F.G.L.G.P.Y}$PEPTIDE1,PEPTIDE1,1:R1-6:R2$$$V2.0)",> 10,> 10,IC50 (KB [1]): > 10 µM; CC50 [2]: 4.96 µM; IC50 (Jurkat): > 10 µM; CC50 [3]: 2.76 µM; IC50 (MOLT-4): > 10 µM; MIC (Candida albicans): 6 µg/mL; MIC (Escherichia coli): 6 µg/mL; MIC (Pseudomonas aeruginosa): 6 µg/mL
"CC(C)C[C@@H]1NC(=O)CNC(=O)[C@H](Cc2ccccc2)NC(=O)[C@H](Cc2ccc(O)cc2)NC(=O)[C@H](C)NC(=O)CNC1=O (HELM PEPTIDE1{A.Y.F.G.L.G}$PEPTIDE1,PEPTIDE1,1:R1-6:R2$$$V2.0)",> 10,> 10,
"CC(C)C[C@@H]1NC(=O)CNC(=O)[C@H](Cc2ccccc2)NC(=O)[C@H](Cc2ccc(O)cc2)NC(=O)CNC(=O)CNC1=O (HELM PEPTIDE1{F.G.L.G.G.Y}$PEPTIDE1,PEPTIDE1,1:R1-6:R2$$$V2.0)",> 10,> 10,
"CC(C)C[C@@H]1NC(=O)[C@H](C)NC(=O)[C@H](Cc2ccccc2)NC(=O)[C@H](Cc2ccc(O)cc2)NC(=O)[C@@H]2CCCN2C(=O)CNC1=O (HELM PEPTIDE1{A.L.G.P.Y.F}$PEPTIDE1,PEPTIDE1,1:R1-6:R2$$$V2.0)",7.7,7.8,
"CC(C)C[C@@H]1NC(=O)CNC(=O)[C@H](C)NC(=O)[C@H](Cc2ccc(O)cc2)NC(=O)[C@@H]2CCCN2C(=O)CNC1=O (HELM PEPTIDE1{A.G.L.G.P.Y}$PEPTIDE1,PEPTIDE1,1:R1-6:R2$$$V2.0)",> 10,> 10,
COc1cccc2c1C(=O)c1c(O)c3c(c(O)c1C2=O)C[C@@](O)(C(=O)CO)C[C@@H]3O[C@H]1C[C@H](N)[C@H](O)[C@H](C)O1 [DOXORUBICIN],0.04,,
"CC(C)C[C@@H]1NC(=O)CNC(=O)[C@H](Cc2ccccc2)NC(=O)[C@H](C)NC(=O)[C@@H]2CCCN2C(=O)CNC1=O (HELM PEPTIDE1{A.F.G.L.G.P}$PEPTIDE1,PEPTIDE1,1:R1-6:R2$$$V2.0)",> 10,> 10,
"CC(C)C[C@@H]1NC(=O)CNC(=O)[C@H](Cc2ccccc2)NC(=O)[C@H](Cc2ccc(O)cc2)NC(=O)[C@@H]2CCCN2C(=O)[C@H](C)NC1=O (HELM PEPTIDE1{A.P.Y.F.G.L}$PEPTIDE1,PEPTIDE1,1:R1-6:R2$$$V2.0)",10.2,6.3,
"C[C@@H]1NC(=O)CNC(=O)[C@H](Cc2ccccc2)NC(=O)[C@H](Cc2ccc(O)cc2)NC(=O)[C@@H]2CCCN2C(=O)CNC1=O (HELM PEPTIDE1{A.G.P.Y.F.G}$PEPTIDE1,PEPTIDE1,1:R1-6:R2$$$V2.0)",> 10,> 10,
